High-throughput results deposited in PubChem BioAssay by The Scripps Research Institute Molecular Screening Center.
TAAR1 antagonist: human TAAR1 antagonism | inhibition, % at 3 µM | 360,000 compounds, 1.5% hits | CHO RD-HGA16 TAAR1, Fluo-8 calcium fluorescence, antagonist | Q96RJ0;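 active means inhibition above a per-plate cutoff, the mean inhibition of test compounds on that plate plus 3 SD, cut at about 49% in these data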;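 further: 0% = DMSO plus EC80 beta-PEA response and 100% = DMSO alone without agonist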
Target sequence (Q96RJ0 whole entry, looked up): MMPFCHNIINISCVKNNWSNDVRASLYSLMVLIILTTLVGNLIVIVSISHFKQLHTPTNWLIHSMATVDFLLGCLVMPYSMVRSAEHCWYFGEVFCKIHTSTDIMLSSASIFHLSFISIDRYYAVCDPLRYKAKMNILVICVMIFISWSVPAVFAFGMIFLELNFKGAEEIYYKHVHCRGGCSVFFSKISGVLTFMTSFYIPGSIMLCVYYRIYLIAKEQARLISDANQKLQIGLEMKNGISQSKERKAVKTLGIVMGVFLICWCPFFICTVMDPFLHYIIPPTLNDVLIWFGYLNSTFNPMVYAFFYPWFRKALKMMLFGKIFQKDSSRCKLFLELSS
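test system = CHO RD-HGA16 cells bearing hTAAR1 | replication = singlicate | controls = DMSO-only wells and EC80 β-PEA-stimulated wells | reagent = EC80 β-phenethylamine stimulus | read-out basis = percent inhibition of PEA-evoked calcium signal, max/basal emission ratio | schedule = seeding 17-24 h prior, 75-min 37 °C, 30-min RT dye loading | signal = kinetic Fluo-8 calcium fluorescence measurement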
TAAR1 agonist: human TAAR1 agonism. 360,000 compounds, 0.99% hits. Q96RJ0. activation, % at 3 µM. AID 624467. CHO RD-HGA16 TAAR1, Fluo-8 calcium fluorescence; vehicle wells 0%, saturating PEA agonist 100%;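 active means activation above the mean activation of all test compounds in the run plus 3 SD, cut at about 38% in these data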
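Assay system – CHO-derived RD-HGA16 cells with stable Gα16 and human TAAR1 · Compound dosing – one-point dosing at 3 µM (nominal) · Incubation – 17-24 h seeding, 75 min 37 °C dye, 30 min RT · Measured by – kinetic Fluo-8 calcium fluorescence · Control set – DMSO vehicle as 0%, PEA at EC100 as 100% · Repeats – single well for each compound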
OX1R antag-1: OX1R (human) antagonism. O43613. OX1R-expressing cells, FRET antagonist read-out. inhibition, % at 6.6 µM. 330,000 compounds, 1.8% hits; in the data active means inhibition mostly above about 38%, no sharp cut-off; inactive means mostly below about 40%;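 further: 0% = agonist challenge alone and 100% = reference antagonist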
Target sequence (O43613 whole entry, looked up): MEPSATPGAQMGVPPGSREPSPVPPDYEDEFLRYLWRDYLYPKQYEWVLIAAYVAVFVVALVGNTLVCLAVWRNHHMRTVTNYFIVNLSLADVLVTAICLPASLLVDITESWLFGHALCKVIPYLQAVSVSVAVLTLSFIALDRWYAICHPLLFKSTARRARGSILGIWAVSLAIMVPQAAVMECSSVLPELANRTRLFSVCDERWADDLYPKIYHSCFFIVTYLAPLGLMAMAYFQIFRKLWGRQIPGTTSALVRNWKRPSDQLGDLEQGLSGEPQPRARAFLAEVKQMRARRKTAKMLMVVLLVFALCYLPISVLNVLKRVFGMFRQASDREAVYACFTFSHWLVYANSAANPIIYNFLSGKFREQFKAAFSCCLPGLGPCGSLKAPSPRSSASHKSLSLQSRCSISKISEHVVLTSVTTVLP
OX1R antag-2: blocks the human orexin 1 receptor. O43613. CHO/OX1R cells, Fluo-8 calcium fluorescence, orexin A. inhibition, % at 5 µM. 330,000 compounds, 0.43% hits;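 active means inhibition above its plate's threshold, mean inhibition of all tested compounds on the plate plus 3 SD, cut at about 37% in these data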;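 further: 0% = orexin A challenge wells and 100% = SB-334867-A antagonist wells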
GPR7 antagonist: human neuropeptides B/W receptor 1 antagonism | P48145 | GPR7-expressing cells, fluorescence antagonist assay | inhibition, % at 4.4 µM | 290,000 compounds, 1.1% hits | AID 1861; in the data active means inhibition above about 16%, passing the limit was not always enough;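 further: cells stimulated with the agonist NPW; 0% = agonist with vehicle and 100% = vehicle without agonist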
CHO parental Ca: counter-screen for OX1R antagonists: effect in parental CHO cells; parental CHO-K1, ATP-induced calcium, Fluo-8 fluorescence; inhibition, % at 5.6 µM; 330,000 compounds, 0.63% hits;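 active means inhibition above that plate's mean sample inhibition plus 3 SD, cut at about 26% in these data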;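 further: 0% = ATP-challenged DMSO wells and 100% = DMSO wells without ATP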
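material = parental CHO cells | also added = ATP as calcium-mobilizing challenge | dosing = single point at 5.6 µM | detection = intracellular calcium via Fluo-8 no-wash fluorescent dye | read-out = % inhibition | benchmarks = low control ATP plus DMSO, high control DMSO only | repeats = one well per compound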
OX1R HTRF conf: confirmation of human orexin 1 receptor antagonists, HTRF format | shares compounds with OX1R antag-1 | OX1R-expressing cells, HTRF antagonist assay | inhibition, % at 6.6 µM | 1,800 compounds, 49% hits | AID 492964; in the data active means inhibition above about 55%;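 further: CHO cells expressing OX1R stimulated with orexin A at about EC80; 0% = agonist challenge alone and 100% = reference antagonist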
CHO-K1 HTRF cnt: signal in parental CHO-K1 cells, OX1R antagonist counter-screen; shares compounds with OX1R antag-1; HTRF counterscreen; inhibition, % at 6.6 µM; 1,800 compounds, 48% hits; in the data active means inhibition above about 17%;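 further: 0% = agonist challenge with vehicle and 100% = vehicle alone without agonist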
TAAR1 nonsel count: nonselective antagonist in TAAR1 antagonist counter-screen. shares compounds with TAAR1 antagonist. counterscreen cell line, calcium fluorescence, antagonist mode. inhibition, % at 3 µM. 2,400 compounds, 77% hits. AID 651780; in the data active means inhibition above about 22%;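 further: CHO-Ga16 host cells stimulated with ATP at an EC80 level; 0% = agonist EC80 plus vehicle and 100% = vehicle without agonist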
TAAR1 ant conf: human TAAR1 antagonism, confirmed | 2,400 compounds, 40% hits | inhibition, % at 3 µM | TAAR1-expressing cells, fluorescence antagonist read-out | AID 651785 | shares compounds with TAAR1 antagonist; in the data active means inhibition above about 49%;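 further: CHO-Ga16 host cells challenged with agonist PEA near its EC80; 0% = agonist at EC80 plus vehicle and 100% = vehicle with no agonist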
Ga16 ag counter-1: nonselective Ga16 agonism, counter-screen. shares compounds with TAAR1 antagonist. Ga16-expressing cells, calcium fluorescence, agonist counterscreen. activation, % at 3 µM. 2,400 compounds, 18% hits. AID 651953; in the data active means activation above about 12%;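 further: 0% = vehicle wells and 100% = saturating stimulus response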
TAAR1 ag count: TAAR1 agonism, antagonist counter-screen | shares compounds with TAAR1 antagonist | hTAAR1 cell line, fluorescence activation, agonist mode | activation, % at 3 µM | 2,400 compounds, 2% hits | AID 651955; in the data active means activation above about 37%;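 further: CHO cells stably expressing TAAR1 with calcium dye readout; 0% = DMSO vehicle and 100% = full agonist response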
TAAR1 ag conf: human TAAR1 agonism, confirmed | 2,400 compounds, 82% hits | activation, % at 3 µM | shares compounds with TAAR1 agonist | CHO RD-HGA16 TAAR1, Fluo-8 calcium fluorescence; scaled: DMSO 0%, maximal phenethylamine 100%;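 active means activation above a cutoff set at the run's mean compound activation plus 3 SD, cut at about 39% in these data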
Ga16 ag counter-2: nonselective agonism, TAAR1 counter-screen | 2,400 compounds, 50% hits | shares compounds with TAAR1 agonist | activation, % at 3 µM | AID 651787 | CHO-Ga16 parental, Fluo-8 calcium fluorescence; normalized to maximal ATP response, DMSO zero;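 active means activation above the run cutoff, the mean activation over all tested wells plus 3 SD, cut at about 12% in these data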;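 further: 0% = DMSO wells and 100% = maximal ATP response on the peak over basal ratio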
TAAR1 desensitize: human TAAR1 agonist that also desensitizes the receptor. CHO RD-HGA16 hTAAR1, Fluo-8 calcium, beta-PEA response inhibition. shares compounds with TAAR1 agonist. 2,400 compounds, 46% hits. inhibition, % at 3 µM;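 active means inhibition above the run cutoff, the mean inhibition of all test compounds plus 3 SD, cut at about 49% in these data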;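 further: beta-PEA stimulus applied at its EC80; loss of beta-PEA calcium signal after compound pretreatment read as receptor desensitization; 0% = DMSO with beta-PEA at EC80 and 100% = DMSO alone without agonist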
Ga16 nonsel ant: counter-screen for TAAR1 agonists: nonselective Ga16 antagonists | inhibition, % at 3 µM | CHO-Ga16 ATP-induced calcium, Fluo-8 fluorescence | AID 651952 | 2,400 compounds, 39% hits | shares compounds with TAAR1 agonist;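 active means inhibition above the plate's mean compound inhibition plus 3 SD, computed per plate, cut at about 22% in these data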;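 further: 0% = EC80 ATP with DMSO and 100% = DMSO wells without ATP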
Active calls of the source: *; x = not tested or not shown. Hits are enriched below; roughly 4.6% of the tested compounds scored in any of these assays.

SMILES | TAAR1 antagonist | TAAR1 agonist | OX1R antag-1 | OX1R antag-2 | GPR7 antagonist | CHO parental Ca | TAAR1 nonsel count | TAAR1 ant conf | Ga16 ag counter-1 | TAAR1 ag count | others
O=c1[nH]c2ccccc2n1C1CCN(C(c2cc3ccccc3o2)c2nnnn2Cc2ccccc2)CC1 (stereo not drawn) | 62* | 12 | x | x | x | x | 28* | 53* | 7 | 12
CC(C)CC12CN3CCN(CC(C3)/C1=N/O)C2 | -5 | 4 | 12 | 14 | -7 | -1 | x | x | x | x
O=C(O)c1cc(S(=O)(=O)N2CC3CC(C2)c2cccc(=O)n2C3)ccc1F (stereo not drawn) | -20 | 2 | x | x | x | x | x | x | x | x
CCN1C[C@@]2(COC)C3[C@@H](OC)[C@H]4[C@@H]1[C@@]3(C1C[C@H]3[C@H](O)C1[C@]4(O)C[C@H]3OC)[C@@H](OC)C[C@H]2O (stereo partly drawn) | -9 | 3 | 8 | 7 | x | 2 | x | x | x | x
O=C(CCN1CCCCC1)Nc1ccc(Br)cc1C(=O)c1ccccc1 | 14 | 11 | -4 | -22 | 1 | -15 | x | x | x | x
CC(C)C12CN3CCN(CC(C3)/C1=N\O)C2 | 108* | -3 | 13 | -18 | 0 | -10 | 5 | 10 | 0 | 0
Cc1cccc(C)c1-n1nnnc1C(c1cc2ccccc2o1)N1CCC(n2c(=O)[nH]c3ccccc32)CC1 (stereo not drawn) | 37 | 0 | x | x | x | x | x | x | x | x
CCOC(=O)CC(SP1(=S)OCC2(CC=CCC2)CO1)C(=O)OCC (stereo not drawn) | 70* | 8 | x | x | x | x | 39* | 61* | 9 | 7
CC1([N+](=O)[O-])COP(=O)(NCc2cccnc2)OC1 (stereo not drawn) | -14 | 1 | x | x | x | x | x | x | x | x
COC(=O)C1=C(c2ccc(C(C)=O)cc2)C[C@@H]2CC[C@H]1N2C(=O)NC(C)C | 15 | 0 | 9 | -19 | x | -4 | x | x | x | x
O=c1[nH]c2ccccc2n1C1CCN(Cc2ccc(-c3[nH]c4cc5ncnc5cc4nc3-c3ccccc3)cc2)CC1 | 67* | 5 | x | x | x | x | 21 | 40 | 6 | 12
CN1CCN(CC(=O)Nc2ccc([N+](=O)[O-])cc2C(=O)c2ccccc2)CC1 | 104* | 5 | 31 | -35 | 1 | 1 | 2 | -1 | 1 | 4
COc1cccc(NP(=O)(Oc2ccccc2)Oc2ccccc2)c1 | 72* | 6 | 28 | -16 | 10 | -27 | 27* | 49* | 8 | 7
NS(=O)(=O)c1ccc(N=Nc2c(O)[nH]c(=S)[nH]c2=O)cc1 | -8 | 0 | 77* | 1 | -3 | -3 | x | x | x | x | OX1R HTRF conf=67*;CHO-K1 HTRF cnt=79*
Cc1ccc(NC(=O)[C@@H](NC(=O)N2C[C@H]3C[C@@H](C2)c2cccc(=O)n2C3)C(C)C)cc1 | -17 | 0 | 9 | 3 | -3 | -11 | x | x | x | x
CCc1c(C)nc(N)nc1N1N=C1SCCOc1ccccc1 | 3 | 2 | 21 | -12 | 11 | -3 | x | x | x | x
Cn1c2ccccc2c2c(C(=O)N3CCC4(CC3)OCCO4)cn(C3CCCC3)c(=O)c21 | 56* | 20 | 12 | -19 | -5 | -10 | 23* | 42 | 10 | 9
O=P(Oc1ccccc1)(Oc1ccccc1)C(Nc1ccccc1)c1ccccc1 (stereo not drawn) | 88* | 1 | 11 | -31 | -2 | -23 | 25* | 57* | 3 | 4
COc1ccc(-n2nnnc2C(c2ccnc3ccccc23)N2CCC(n3c(=O)[nH]c4ccccc43)CC2)cc1 (stereo not drawn) | 18 | 17 | x | x | x | x | x | x | x | x
Nc1ccc(-c2ccc(N)cc2)cc1 | -7 | 0 | x | x | x | x | x | x | x | x
CC(C)C[C@@H]1NC(=O)[C@H](Cc2ccccc2)N(C)C(=O)[C@H](C)NC(=O)c2ccccc2NC(=O)[C@H](Cc2ccc(O)cc2)N(C)C1=O | 70* | 10 | 10 | -18 | x | -15 | 32* | 52* | 8 | 8
COc1ccc(-n2nnnc2C(c2cccs2)N2CCC(n3c(=O)[nH]c4ccccc43)CC2)cc1 (stereo not drawn) | 71* | 12 | x | x | x | x | 18 | 46 | 8 | 26
CC1(C)CC(=O)CC(C)(C)N1O | -16 | 1 | x | x | x | x | x | x | x | x
COc1ccc(-n2nnnc2C(C2CC2)N2CCC(n3c(=O)[nH]c4ccccc43)CC2)cc1 (stereo not drawn) | 72* | 32 | x | x | x | x | 19 | 51* | 11 | 18
O=C(Cn1ncc2c3ccccc3n(Cc3ccccc3F)c2c1=O)N1CCC2(CC1)OCCO2 | 3 | 12 | 0 | -37 | -5 | -11 | x | x | x | x
Nc1ccc2nonc2c1[N+](=O)[O-] | 23 | 72* | 83* | -5 | -12 | 2 | x | x | x | x | OX1R HTRF conf=48;CHO-K1 HTRF cnt=91*;TAAR1 ag conf=3;Ga16 ag counter-2=25*;TAAR1 desensitize=4;Ga16 nonsel ant=9
O=c1[nH]c2ccccc2n1C1CCN(C(c2cccs2)c2nnnn2-c2ccc3c(c2)OCCO3)CC1 (stereo not drawn) | 59* | 23 | x | x | x | x | 16 | 42 | 9 | 28
O=P(Oc1ccccc1)(Oc1ccccc1)C(O)c1ccccc1 (stereo not drawn) | 0 | 11 | 34 | -17 | x | -12 | x | x | x | x
